This is an account of results in ChEMBL document CHEMBL3865832, “Rhizovarins A-F, Indole-Diterpenes from the Mangrove-Derived Endophytic Fungus Mucor irregularis QEN-189” (J Nat Prod, 2016).

Where a name gives a salt, the structure may show the parent alone.

Assay [1] in a line: Cytotoxicity against human A549 cells after 48 hrs by SRB assay. It counts as functional, cell-based. To be noted: A549, 48 h. Summed up:
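A549 human lung adenocarcinoma cells; cytotoxicity read by sulforhodamine B (SRB) staining, with adriamycin as positive control.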
On the technique in general: The SRB assay estimates cell density from bound dye.

The nature of assay [2]: Cytotoxicity against human HL60 cells after 48 hrs by MTT assay. Type of assay: functional, cell-based. To be noted: HL-60, 48 h. Summed up: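 HL-60 human leukemia cells; viability read by MTT reduction, with adriamycin as positive control.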

With `C=C(C)[C@H]1O[C@H]2CC[C@@]3(C)[C@@](O)(CC[C@H]4[C@@H]5OC(C)(C)[C@H]6C[C@@H]7C(=C)Cc8c(Cl)cc9[nH]c(c5c9c8[C@@]76O)[C@@]43C)[C@]23O[C@@H]3[C@H]1O`, the values for the IC50 in assay [1] and in assay [2] were 8.4 µM and 7 µM, respectively.
For `C=C(C)[C@H]1O[C@H]2CC[C@@]3(C)[C@@](O)(CC[C@H]4[C@@H]5OC(C)(C)[C@H]6C[C@@H]7C(=C)Cc8ccc9[nH]c(c5c9c8[C@@]76O)[C@@]43C)[C@]23O[C@@H]3[C@H]1O` the same measures were greater than 10 µM and greater than 10 µM.
For `C=C(C)[C@H]1O[C@H]2CC[C@@]3(C)[C@@](O)(CC[C@H]4Cc5c([nH]c6ccccc56)[C@@]43C)[C@]23O[C@@H]3[C@H]1O` the same measures were greater than 10 µM and greater than 10 µM.
For the compound `C=C1Cc2ccc3[nH]c4c5c3c2[C@H]2[C@@H]1C[C@@H]2C(C)(C)O[C@H]5[C@@H]1CC[C@@]2(O)C3=C[C@@H](O)[C@@H](C(=C)C)O[C@H]3CC[C@]2(C)[C@@]41C`, the IC50 in assay [1] and in assay [2] was greater than 10 µM in each case.
For the compound `C=C(C)[C@H]1O[C@H]2CC[C@@]3(C)[C@@](O)(CC[C@]4(OC)O[C@@H]5OC(C)(C)[C@H]6C[C@@H]7C(=C)Cc8c(Cl)cc9[nH]c(c5c9c8[C@@]76O)[C@@]43C)[C@]23O[C@@H]3[C@H]1O`, the IC50 (commonly the point on the concentration scale where inhibition reaches its midpoint) is 6.3 µM in assay [1] and 5 µM in assay [2].
For `CC(C)(O)[C@H]1O[C@H]2CC[C@@]3(C)[C@@H](CC[C@H]4Cc5c([nH]c6ccccc56)[C@@]43C)C2=C[C@H]1O`, in that order: 4.6 µM and 2.6 µM.
For `C=C1Cc2ccc3[nH]c4c(c3c2[C@H]2[C@@H]1C[C@@H]2C(C)(C)O)[C@@H](OC)[C@@H]1CC[C@@]2(O)[C@@]35O[C@@H]3[C@@H](O)[C@@H](C(=C)C)O[C@H]5CC[C@]2(C)[C@@]41C` the same measures were 9.2 µM and greater than 10 µM.
For `C=C1Cc2ccc3[nH]c4c(c3c2[C@H]2[C@@H]1C[C@@H]2C(C)(C)O)C[C@@H]1CC[C@@]2(O)C3=C[C@@H](O)[C@@H](C(=C)C)O[C@H]3CC[C@]2(C)[C@@]41C`, in that order: greater than 10 µM and greater than 10 µM.
Turning to `C=C(C)[C@H]1O[C@H]2CC[C@@]3(C)[C@@](O)(CC[C@]4(OC)O[C@@H]5OC(C)(C)[C@H]6C[C@@H]7C(=C)Cc8ccc9[nH]c(c5c9c8[C@@]76O)[C@@]43C)[C@]23O[C@@H]3[C@H]1O`, the concentration for half-maximal inhibition (IC50) in assay [1] and in assay [2] was greater than 10 µM throughout.
Take `C=C(C)[C@H]1O[C@H]2CC[C@@]3(C)[C@@](O)(CC[C@]4(O)O[C@@H]5OC(C)(C)[C@H]6C[C@@H]7C(=C)Cc8c(Cl)cc9[nH]c(c5c9c8[C@@]76O)[C@]34C)[C@]23O[C@@H]3[C@H]1O`: the values for the IC50 in assay [1] and in assay [2] were 11.5 µM and 9.6 µM, respectively.
`C=C(C)[C@H]1O[C@H]2CC[C@@]3(C)[C@@](O)(CC[C@H]4Cc5c([nH]c6ccccc56)[C@@]43C)C2=C[C@H]1O`: the IC50 in assay [1] and in assay [2] was greater than 10 µM each time.
Take `C=C(C)[C@@H]1CC=C2[C@H](CC[C@@]3(C)[C@@]2(O)CC[C@H]2Cc4c([nH]c5ccc6c(c45)[C@@H]4[C@@H](C(C)(C)O)C[C@@H]4C6(C)C)[C@@]23C)O1`: the IC50 in assay [1] and in assay [2] was greater than 10 µM each time.
For `CC(=O)OC(C)(C)[C@H]1O[C@H]2CC[C@@]3(C)[C@@H](CC[C@H]4Cc5c([nH]c6ccccc56)[C@@]43C)C2=CC1=O`, the IC50 in assay [1] and in assay [2] was greater than 10 µM each time.
As to `C=C(C)[C@H]1C[C@H](C(C)(C)O)[C@H]1c1cccc2c1C(=O)C[C@@H]1CC[C@@]3(O)C4=C[C@@H](O)[C@@H](C(=C)C)O[C@H]4CC[C@]3(C)[C@@]1(C)C(=O)N2`, the IC50 in assay [1] and in assay [2] was greater than 10 µM each time.
Take `COc1cccc2c1C(=O)c1c(O)c3c(c(O)c1C2=O)C[C@@](O)(C(=O)CO)C[C@@H]3O[C@H]1C[C@H](N)[C@H](O)[C@H](C)O1` [DOXORUBICIN HYDROCHLORIDE]: the IC50 in assay [1] came out at 0.3 µM; in assay [2], 0.067 µM.
For `C=C1Cc2ccc3[nH]c4c5c3c2[C@H]2[C@@H]1C[C@@H]2C(C)(C)O[C@H]5[C@@H]1CC[C@@]2(O)[C@@]35O[C@@H]3[C@@H](O)[C@@H](C(=C)C)O[C@H]5CC[C@]2(C)[C@@]41C` [PENITREM B], in that order: greater than 10 µM and greater than 10 µM.
For `C=C1Cc2c(Cl)cc3[nH]c4c5c3c2[C@H]2[C@@H]1C[C@@H]2C(C)(C)O[C@H]5[C@@H]1CC[C@@]2(O)C3=C[C@@H](O)[C@@H](C(=C)C)O[C@H]3CC[C@]2(C)[C@@]41C` [PENITREM C] the same measures were 8 µM and 4.7 µM.
For `C=C1Cc2c(Cl)cc3[nH]c4c5c3c2[C@H]2[C@@H]1C[C@@H]2C(C)(C)O[C@H]5[C@@H]1CC[C@@]2(O)[C@@]35O[C@@H]3[C@@H](O)[C@@H](C(=C)C)O[C@H]5CC[C@]2(C)[C@@]41C` [PENITREM F] the same measures were 8.2 µM and 3.3 µM.
